Data as given in ChEMBL document CHEMBL2380254, “Optimization of tocotrienols as antiproliferative and antimigratory leads” (Eur J Med Chem, 2013).
Activity calls are given as the source filed them. The rule behind the calls is not given here.

What was measured:
[1] = system: SK-MEL-28; experiment: Growth inhibition of human SK-MEL-28 cells after 48 hrs by sulforhodamine B assay; type: functional; details: SK-MEL-28, 48 h
Summary of the method: (§1)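 NCI-60 panel cells grown in RPMI 1640 with 5% FBS and 2 mM L-glutamine, seeded at 5000–40,000 cells/well and preincubated 24 h. Five 10-fold dilutions (0.001–100 µM) from DMSO stocks were added for 48 h at 37 °C. Adherent cells were fixed with cold TCA (10% final) for 60 min at 4 °C, stained with 0.4% SRB, and read at 515 nm. GI50 was set where 100×(T−T0)/(C−T0)=50.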

[2] = system: OVCAR-8; experiment: Growth inhibition of human OVCAR8 cells after 48 hrs by sulforhodamine B assay; type: functional; details: OVCAR-8, 48 h; summary of the method: as §1
[3] = system: SNB-75; experiment: Growth inhibition of human SNB75 cells after 48 hrs by sulforhodamine B assay; type: functional; details: SNB-75, 48 h
Summary of the method: (§2)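 NCI-60 five-dose screen. Cells were grown in RPMI 1640 with 5% FBS and 2 mM L-glutamine, plated at 5000–40,000 cells/well and incubated 24 h before dosing, with T0 plates TCA-fixed. DMSO stocks were diluted to doses of […] and exposed 48 h at 37 °C, 5% CO2. Cells were fixed with cold TCA (final 10%, 60 min, 4 °C), stained with 0.4% SRB in 1% acetic acid for 10 min, solubilized in 10 mM trizma base and read at 515 nm. GI50 is where 100×(T−T0)/(C−T0)=50.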

[4] = system: MCF-10A; experiment: Selectivity index, ratio of IC50 for human MCF10A cells to ratio of IC50 for mouse +SA cells; type: functional
Summary of the method: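 Index is the IC50 in MCF10A divided by the IC50 in +SA. +SA cells were kept in serum-free DMEM/F12 defined medium and given BSA-conjugated compounds at 0–40 µM (DMSO <0.1%). MCF10A cells were plated at 10×10^4 cells/well and fed compounds in serum-free medium.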

[5] = system: MCF7; experiment: Growth inhibition of human MCF7 cells after 48 hrs by sulforhodamine B assay; type: functional; details: MCF7, 48 h; summary of the method: as §1
[6] = system: MCF-10A; experiment: Antiproliferative activity against human MCF10A cells by MTT assay; type: cell-based
Summary of the method: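 MCF10A kept in DMEM/F12 with 5% horse serum, hydrocortisone, cholera toxin, insulin and EGF, plated at 10 × 10^4 cells/well. Compounds from DMSO stock (final DMSO <0.1%, equal across groups) fed in serum-free media. Viable cell number by MTT; IC50 by non-linear regression.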

[7] = system: SW-620; experiment: Growth inhibition of human SW620 cells after 48 hrs by sulforhodamine B assay; type: functional; details: SW-620, 48 h; summary of the method: as §2
[8] = system: +SA cell; experiment: Antitumor activity against mouse +SA cells allografted in BALB/c mouse assessed as reduction in tumor volume at 0.5 mg, iv administered on day 40 post challenge for 14 days; type: functional, organism-based
Summary of the method: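 Female BALB/c mice, 3–4 months old, given 1 × 10^6 +SA cells into the #4 mammary fat pad under ketamine/xylazine. About 40 days later, once tumors were palpable, 0.5 mg in 0.1 mL propylene glycol/DMSO (1:1) by daily tail-vein injection for 14 days; vehicle controls. Caliper volume L×W²/2 and body weight recorded every other day. 14–15 mice/group; ANOVA with Duncan's test.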

[9] = system: MDA-MB-231; experiment: Antimigratory activity against human MDA-MB-231 cells after 24 hrs by wound-healing assay; type: functional, cell-based; details: MDA-MB-231, 24 h
Summary of the method: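 MDA-MB-231 in RPMI 1640 with 10% FBS grown to >95% confluent monolayer, scratched with a pipette tip and washed. Then 24 h exposure in 0.5% serum at five non-toxic concentrations in DMSO, triplicate, DMSO as negative control. Diff Quick fixed and stained; migrated cells counted in ≥3 random 40× fields. IC50 = concentration inhibiting migration of 50% of cells.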

[10] = system: Mus musculus; experiment: Toxicity in BALB/c mouse allografted with mouse +SA cells assessed as body weight change at 0.5 mg, iv administered on day 40 post challenge for 14 days; type: organism-based, +SA cell; details: in vivo, 336 h
Summary of the method: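 Female BALB/c mice, 3–4 months old, received 1×10^6 +SA cells in 0.1 mL medium into the #4 mammary fat pad. About 40 days later, once tumors were palpable, daily tail-vein injections began for 14 days: 0.5 mg in 0.1 mL propylene glycol/DMSO (1:1), with vehicle controls. Body weight was recorded every other day, with 14–15 mice per group. Analysis used ANOVA with Duncan's test.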

[11] = system: SK-MEL-5; experiment: Growth inhibition of human SK-MEL-5 cells after 48 hrs by sulforhodamine B assay; type: functional; details: SK-MEL-5, 48 h; summary of the method: as §1
[12] = system: K562; experiment: Growth inhibition of human K562 cells after 48 hrs by sulforhodamine B assay; type: functional; details: K562, 48 h
Summary of the method: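 NCI-60 screen: cells in RPMI 1640 with 5% FBS and 2 mM glutamine, 5000–40,000 cells/well, preincubated 24 h. Five concentrations (10-fold dilutions; 100 to 0.001 µM) applied for 48 h at 37 °C. TCA fixation, SRB stain, absorbance at 515 nm. Time-zero plates included; GI50 where 100×(T−T0)/(C−T0)=50.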

Compound	GI50 [1]	GI50 [2]	GI50 [3]	Ratio IC50 [4]	GI50 [5]	IC50 [6]	GI50 [7]	Activity [8]	IC50 [9]	Activity [10]	GI50 [11]	GI50 [12]
CC(C)=CCC/C(C)=C/CC/C(C)=C/CC[C@]1(C)CCc2c3c(c(C)c(C)c2O1)OCN(CCCCCO)C3	5890 nM	6390 nM	4030 nM	5.24	3740 nM	8900 nM	6050 nM	–	–	–	–	–
COc1ccc(CCN2COc3cc(C)c4c(c3C2)CC[C@@](C)(CC/C=C(\C)CC/C=C(\C)CCC=C(C)C)O4)cc1OC	1750 nM	2200 nM	1200 nM	–	1540 nM	–	2000 nM	–	–	–	–	–
CC(C)=CCC/C(C)=C/CC/C(C)=C/CC[C@]1(C)CCc2cc(O)c(C)c(C)c2O1 [GAMMA-TOCOTRIENOL]	–	–	–	1.1	–	4400 nM	–	inactive	> 40000 nM	Non-toxic	–	–
COc1ccc(CCNCc2c(O)c(C)c(C)c3c2CC[C@@](C)(CC/C=C(\C)CC/C=C(\C)CCC=C(C)C)O3)cc1OC	–	–	–	–	–	–	–	Active	–	Non-toxic	–	–
CC(C)=CCC/C(C)=C/CC/C(C)=C/CC[C@]1(C)CCc2c3c(cc(C)c2O1)OCN(CCCO)C3	1780 nM	1950 nM	1290 nM	3.61	1660 nM	6500 nM	1830 nM	–	6000 nM	–	–	–
CC(C)=CCC/C(C)=C/CC/C(C)=C/CC[C@]1(C)CCc2c3c(cc(C)c2O1)OCN(CCCCCCCCO)C3	3430 nM	4460 nM	4110 nM	2.15	515 nM	1700 nM	–	–	4900 nM	–	2760 nM	772 nM
CC(C)=CCC/C(C)=C/CC/C(C)=C/CC[C@]1(C)CCc2c3c(c(C)c(C)c2O1)OCN(CCCCCCO)C3	2760 nM	3060 nM	2460 nM	–	2730 nM	–	–	–	–	–	2880 nM	2960 nM
CC(C)=CCC/C(C)=C/CC/C(C)=C/CC[C@]1(C)CCc2c3c(cc(C)c2O1)OCN(CCc1ccc(O)cc1)C3	5590 nM	5840 nM	4740 nM	2.09	1280 nM	1900 nM	1590 nM	–	2400 nM	–	5420 nM	–
CC(C)=CCC/C(C)=C/CC/C(C)=C/CC[C@]1(C)CCc2c3c(c(C)c(C)c2O1)OCN(CCc1ccc(O)cc1)C3	–	–	–	5.67	–	8500 nM	–	–	4500 nM	–	–	–
CC(C)=CCC/C(C)=C/CC/C(C)=C/CC[C@]1(C)CCc2c3c(c(C)c(C)c2O1)OCN(CCCCCCCCO)C3	2620 nM	2670 nM	2380 nM	1.43	2590 nM	2000 nM	–	–	4700 nM	–	2900 nM	3500 nM
CC(C)=CCC/C(C)=C/CC/C(C)=C/CC[C@]1(C)CCc2c3c(cc(C)c2O1)OCN(C1CCN(Cc2ccccc2)CC1)C3	2010 nM	1400 nM	1670 nM	–	1590 nM	–	480 nM	–	–	–	–	–
CC(C)=CCC/C(C)=C/CC/C(C)=C/CC[C@]1(C)CCc2c3c(c(C)c(C)c2O1)OCN(CCCCO)C3	> 10000 nM	> 10000 nM	9350 nM	–	1780 nM	–	–	–	10700 nM	–	> 10000 nM	2460 nM
COc1ccc(CCN2COc3c(C)c(C)c4c(c3C2)CC[C@@](C)(CC/C=C(\C)CC/C=C(\C)CCC=C(C)C)O4)cc1OC	–	–	–	0.39	–	700 nM	–	–	–	–	–	–
CC(C)=CCC/C(C)=C/CC/C(C)=C/CC[C@]1(C)CCc2c3c(cc(C)c2O1)OCN(CCCCCCO)C3	2010 nM	4450 nM	3140 nM	1.92	579 nM	2500 nM	–	–	1500 nM	–	2500 nM	810 nM
CC(C)=CCC/C(C)=C/CC/C(C)=C/CC[C@]1(C)CCc2c3c(cc(C)c2O1)OCN(CCCCCCCCCCO)C3	–	–	–	–	–	–	–	–	7200 nM	–	–	–
CC(C)=CCC/C(C)=C/CC/C(C)=C/CC[C@]1(C)CCc2c3c(cc(C)c2O1)OCN(CCCCO)C3	–	–	–	2.34	–	4200 nM	–	–	2200 nM	–	14500 nM	7420 nM
CC(C)=CCC/C(C)=C/CC/C(C)=C/CC[C@]1(C)CCc2c3c(cc(C)c2O1)OCN(CCCCCO)C3	5890 nM	6390 nM	4030 nM	6.57	3740 nM	4600 nM	6050 nM	–	–	–	–	–
